# Source: ChEMBL document CHEMBL1806372, “Cytotoxic ring A-modified steroid analogues derived from Grundmann's ketone” (Eur J Med Chem, 2011)
# Calls of active or inactive are those of the source. No cut-off for these calls is given here.
# How the values were obtained:
# HL-60 = assay: Cytotoxicity against human HL60 cells after 24 hrs by MTT assay; format: functional, cell-based; conditions: HL-60, 24 h
# Outline: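 HL-60 cells kept in RPMI 1640 with 10% FBS, no antibiotics, 37 °C, humidified 5% CO2. Cells (9 × 10^5 cells/mL) exposed to compound in 96-well plates for 24 h at 37 °C. MTT in PBS (5 mg/mL) added for 2 h, then DMSO, shaken 1 h and read photometrically. IC50 determined; cisplatin reference.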
# CCRF-CEM = assay: Growth inhibition of human CCRF-CEM cells assessed as cell growth at 10^-5 M after 48 hrs by sulforhodamine B assay; format: functional; conditions: read-out: Activity
# Outline: (§1)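 NCI 60-cell panel single high-dose screen: compound applied at 10^-5 M for 48 h, endpoint by sulforhodamine B protein-binding dye. Values reported as growth percent of treated cells relative to untreated control cells.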
# SN12C = assay: Growth inhibition of human SN12C cells assessed as cell growth at 10^-5 M after 48 hrs by sulforhodamine B assay; format: functional; conditions: read-out: Activity
# Outline: (§2)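 NCI 60-cell panel single-dose screen under the NCI protocol. Cells are exposed to compound at one concentration (10^-5 M) for 48 h. The end point is protein staining with sulforhodamine B. Each line is reported as percent growth of treated cells relative to untreated control cells.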
# U-251 = assay: Growth inhibition of human U251 cells assessed as cell growth at 10^-5 M after 48 hrs by sulforhodamine B assay; format: functional; conditions: U-251, 48 h, read-out: Activity; outline: as §2
# NCI-H23 = assay: Growth inhibition of human NCI-H23 cells assessed as cell growth at 10^-5 M after 48 hrs by sulforhodamine B assay; format: functional; conditions: NCI-H23, 48 h, read-out: Activity
# Outline: (§3)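 NCI-60 single high-dose screen run under the NCI protocol. Cells were incubated with compound at 10^-5 M for 48 h. The end point was determined by sulforhodamine B protein staining. Results are reported as percent growth of treated cells relative to untreated control cells.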
# RXF 393 = assay: Growth inhibition of human RXF393 cells assessed as cell growth at 10^-5 M after 48 hrs by sulforhodamine B assay; format: functional; conditions: RXF 393, 48 h, read-out: Activity; outline: as §3
# Aspergillus niger = assay: Antifungal activity against Aspergillus niger assessed as zone of inhibition at 5 uL and 28 degC after 36 hrs by disk diffusion method; format: functional
# Outline: (§4)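 Agar disc diffusion with the test compound applied as a 1% (w/v) DMSO solution. Yeasts were grown on AC agar and Aspergillus niger on potato dextrose broth agar, each strain spread evenly. Plates were covered and kept 36 h at 28 °C, and the inhibition zone diameter was read in mm. Clotrimazole served as reference.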
# UACC-62 = assay: Growth inhibition of human UACC62 cells assessed as cell growth at 10^-5 M after 48 hrs by sulforhodamine B assay; format: functional; conditions: UACC-62, 48 h, read-out: Activity; outline: as §2
# HL-60(TB) = assay: Growth inhibition of human HL-60(TB) cells assessed as cell growth at 10^-5 M after 48 hrs by sulforhodamine B assay; format: functional; conditions: HL-60, 48 h, read-out: Activity
# Outline: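 NCI single high-dose screen across the 60-cell panel (leukemia, melanoma, lung, colon, brain, breast, ovary, kidney, prostate), run per NCI protocol. Cells incubated with compound at 10^-5 M for 48 h. Sulforhodamine B protein-binding dye end point. Reported as growth percent of treated vs untreated control cells.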
# MCF7 = assay: Growth inhibition of human MCF7 cells assessed as cell growth at 10^-5 M after 48 hrs by sulforhodamine B assay; format: functional; conditions: MCF7, 48 h, read-out: Activity; outline: as §3
# Staphylococcus equorum = assay: Antibacterial activity against Staphylococcus equorum assessed as zone of inhibition at 5 uL and 32 degC after 36 hrs at by disk diffusion method; format: functional
# Outline: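 Disc diffusion on AC agar, each strain spread evenly over the medium; test compounds given as 1% (w/v) DMSO solutions. Plates covered and incubated 36 h at 32 °C, then the diameter of the zone of inhibited growth measured in mm. Tetracycline served as antibacterial reference.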
# SF-539 = assay: Growth inhibition of human SF539 cells assessed as cell growth at 10^-5 M after 48 hrs by sulforhodamine B assay; format: functional; conditions: SF-539, 48 h, read-out: Activity; outline: as §3
# COLO 205 = assay: Growth inhibition of human COLO205 cells assessed as cell growth at 10^-5 M after 48 hrs by sulforhodamine B assay; format: functional; conditions: COLO 205, 48 h, read-out: Activity; outline: as §1
# LOX IMVI = assay: Growth inhibition of human LOXIMVI cells assessed as cell growth at 10^-5 M after 48 hrs by sulforhodamine B assay; format: functional; conditions: read-out: Activity; outline: as §1
# NCI-H226 = assay: Growth inhibition of human NCI-H226 cells assessed as cell growth at 10^-5 M after 48 hrs by sulforhodamine B assay; format: functional; conditions: NCI-H226, 48 h, read-out: Activity; outline: as §3
# RPMI-8226 = assay: Growth inhibition of human RPMI8226 cells assessed as cell growth at 10^-5 M after 48 hrs by sulforhodamine B assay; format: functional; conditions: RPMI-8226, 48 h, read-out: Activity; outline: as §3
# UO-31 = assay: Growth inhibition of human UO31 cells assessed as cell growth at 10^-5 M after 48 hrs by sulforhodamine B assay; format: functional; conditions: UO-31, 48 h, read-out: Activity; outline: as §2
# SK-MEL-5 = assay: Growth inhibition of human SK-MEL-5 cells assessed as cell growth at 10^-5 M after 48 hrs by sulforhodamine B assay; format: functional; conditions: SK-MEL-5, 48 h, read-out: Activity; outline: as §2
# KM12 = assay: Growth inhibition of human KM12 cells assessed as cell growth at 10^-5 M after 48 hrs by sulforhodamine B assay; format: functional; conditions: KM12, 48 h, read-out: Activity; outline: as §1
# ACHN = assay: Growth inhibition of human ACHN cells assessed as cell growth at 10^-5 M after 48 hrs by sulforhodamine B assay; format: functional; conditions: read-out: Activity; outline: as §1
# UACC-257 = assay: Growth inhibition of human UACC257 cells assessed as cell growth at 10^-5 M after 48 hrs by sulforhodamine B assay; format: functional; conditions: UACC-257, 48 h, read-out: Activity; outline: as §2
# HCT-116 = assay: Growth inhibition of human HCT116 cells assessed as cell growth at 10^-5 M after 48 hrs by sulforhodamine B assay; format: functional; conditions: HCT-116, 48 h, read-out: Activity; outline: as §1
# HOP-92 = assay: Growth inhibition of human HOP92 cells assessed as cell growth at 10^-5 M after 48 hrs by sulforhodamine B assay; format: functional; conditions: HOP-92, 48 h, read-out: Activity; outline: as §1
# HOP-62 = assay: Growth inhibition of human HOP62 cells assessed as cell growth at 10^-5 M after 48 hrs by sulforhodamine B assay; format: functional; conditions: HOP-62, 48 h, read-out: Activity; outline: as §1
# MDA-MB-468 = assay: Growth inhibition of human MDA-MB-468 cells assessed as cell growth at 10^-5 M after 48 hrs by sulforhodamine B assay; format: functional; conditions: MDA-MB-468, 48 h, read-out: Activity; outline: as §3
# TK-10 = assay: Growth inhibition of human TK10 cells assessed as cell growth at 10^-5 M after 48 hrs by sulforhodamine B assay; format: functional; conditions: TK-10, 48 h, read-out: Activity; outline: as §2
# Yarrowia lipolytica = assay: Antifungal activity against Yarrowia lipolytica assessed as zone of inhibition at 5 uL and 28 degC after 36 hrs by disk diffusion method; format: functional; outline: as §4
Compound,IC50 (HL-60) [µM],growth at 10 µM (CCRF-CEM) [%],growth at 10 µM (SN12C) [%],growth at 10 µM (U-251) [%],growth at 10 µM (NCI-H23) [%],growth at 10 µM (RXF 393) [%],diameter of the inhibition zone (DIZ) (Aspergillus niger),growth at 10 µM (UACC-62) [%],growth at 10 µM (HL-60(TB)) [%],growth at 10 µM (MCF7) [%],diameter of the inhibition zone (DIZ) (Staphylococcus equorum),growth at 10 µM (SF-539) [%],growth at 10 µM (COLO 205) [%],growth at 10 µM (LOX IMVI) [%],growth at 10 µM (NCI-H226) [%],growth at 10 µM (RPMI-8226) [%],growth at 10 µM (UO-31) [%],growth at 10 µM (SK-MEL-5) [%],growth at 10 µM (KM12) [%],growth at 10 µM (ACHN) [%],also measured
CC(C)CCC[C@@H](C)[C@H]1CC[C@H]2[C@@H]3CCN4C(=O)CCC(=O)N4[C@@H]3CC[C@]12C,30,87.4,88,106,87,102,inactive,88.1,72,88.5,9 mm,104,90.3,84.5,90.3,56.6,76.3,96.4,105,90,growth at 10 µM (UACC-257): 76.2%; growth at 10 µM (HCT-116): 95%; growth at 10 µM (HOP-92): 77.5%; growth at 10 µM (HOP-62): 87.7%; growth at 10 µM (MDA-MB-468): 122%; growth at 10 µM (TK-10): 108%; diameter of the inhibition zone (DIZ) (Yarrowia lipolytica): 15 mm
CC(C)CCC[C@@H](C)[C@H]1CC[C@H]2C3=CC[C@@H]4C(=O)C=CC(=O)[C@@H]4[C@@H]3CC[C@]12C,0.7,17,20.1,11.5,8.4,-66.6,inactive,-63.2,-5.46,8.65,inactive,38.2,12.4,-43.4,42,8.72,-67.9,-3.37,-10.1,4.54,growth at 10 µM (UACC-257): 28.7%; growth at 10 µM (HCT-116): 3.29%; growth at 10 µM (HOP-92): -28.9%; growth at 10 µM (HOP-62): 12.1%; growth at 10 µM (MDA-MB-468): 2.69%; growth at 10 µM (TK-10): -36.6%; diameter of the inhibition zone (DIZ) (Yarrowia lipolytica): inactive
CC(C)CCC[C@@H](C)[C@H]1CC[C@H]2C3=CCn4c(=O)ccc(=O)n4[C@@H]3CC[C@]12C,0.03,-2.44,-97.7,-96.9,-55.4,-76,inactive,-82.4,-43.3,-92.5,inactive,-96.8,-93.1,-89.5,-91.8,-41.5,-88.5,-79.3,-65.5,-95.1,growth at 10 µM (UACC-257): -97.5%; growth at 10 µM (HCT-116): -44.6%; growth at 10 µM (HOP-92): -94%; growth at 10 µM (HOP-62): -93.3%; growth at 10 µM (MDA-MB-468): -49%; growth at 10 µM (TK-10): -83.1%; diameter of the inhibition zone (DIZ) (Yarrowia lipolytica): 7 mm
